Data published in ChEMBL document CHEMBL1138434 (J Nat Prod, 2003).
Values after ≈ are worked out from the molar mass of the structure shown. Active and inactive are the calls of the source. The calls are words filed in the database; no cut-off is given here.

What was measured:
[1] = test system: T47D; assay: Cytotoxicity against human T47D cells at 10 uM after 48 hrs by neutral red staining; format: cell-based
Outline: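 T47D cells in DMEM/F12 with 10% FBS and penicillin/streptomycin, plated at 30 000 cells/well. After 24 h, compound added at final 0.03-10 µM and incubated 24 and 48 h at 37 °C. Then Neutral Red 0.15 mg/mL for 2 h, lysis in 0.04 N HCl/2-propanol, A540 minus A630. Viability given as percent of control.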

[2] = test system: Saccharomyces cerevisiae; assay: Antifungal activity against Saccharomyces cerevisiae DSY 416 expressing Candida albicans MDR1 after 40 to 48 hrs by serial dilution method in presence of 33 uM fluconazole; format: functional, organism-based; conditions: DSY 416, MDR1
Outline: (§1)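 S. cerevisiae strains carrying C. albicans efflux pumps, grown 1-2 days from frozen stocks on YNB-URA/TRYP selection agar at 30 °C. Modified NCCLS broth microdilution: serial dilutions in 0.9% saline (compounds dissolved in DMSO), inoculum 1.0 × 10^4 CFU/mL in YPD. Incubated 30 °C for 40-48 h and read at 630 nm before and after. IC50 = 50% growth inhibition; MIC = lowest concentration with no detectable growth.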

[3] = test system: Saccharomyces cerevisiae; assay: Potentiation of fluconazole-induced antifungal activity against Saccharomyces cerevisiae DSY 426 expressing Candida albicans FLU1 assessed as fractional inhibitory concentration at 3.8 uM after 40 to 48 hrs by checkerboard assay; format: functional
Outline: (§2)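 Checkerboard in 96-well format: FLU serially diluted along one axis and partner agent along the other, covering all combinations. S. cerevisiae pump strains or null strain at 1.0 × 10^4 CFU/mL in YPD, 30 °C for 40-48 h, growth read at 630 nm. FIC uses IC50 endpoint; FLU at 0.5 µM (null pump), 50 µM (CDR1, MDR1), 1.56 µM (CDR2), 3.13 µM (FLU1).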

[4] = test system: Saccharomyces cerevisiae; assay: Antifungal activity against Saccharomyces cerevisiae DSY 416 expressing Candida albicans MDR1 after 40 to 48 hrs by serial dilution method in absence of fluconazole; format: functional, organism-based; conditions: DSY 416, MDR1; outline: as §1
[5] = test system: Saccharomyces cerevisiae; assay: Antifungal activity against Saccharomyces cerevisiae DSY 415 expressing Candida albicans CDR1 after 40 to 48 hrs by serial dilution method; format: functional, organism-based; outline: as §1
[6] = test system: Saccharomyces cerevisiae; assay: Potentiation of fluconazole-induced antifungal activity against Saccharomyces cerevisiae DSY 415 expressing Candida albicans CDR1 assessed as fractional inhibitory concentration at 3.8 uM after 40 to 48 hrs by checkerboard assay; format: functional; outline: as §2
[7] = test system: Saccharomyces cerevisiae; assay: Antifungal activity against Saccharomyces cerevisiae DSY 415 expressing Candida albicans CDR1 after 40 to 48 hrs by serial dilution method in presence of 33 uM fluconazole; format: functional, organism-based; outline: as §1
[8] = test system: Saccharomyces cerevisiae; assay: Potentiation of fluconazole-induced antifungal activity against Saccharomyces cerevisiae DSY 417 expressing Candida albicans CDR2 assessed as fractional inhibitory concentration at 3.8 uM after 40 to 48 hrs by checkerboard assay; format: functional; outline: as §2
[9] = test system: Saccharomyces cerevisiae; assay: Potentiation of fluconazole-induced antifungal activity against Saccharomyces cerevisiae DSY 416 expressing Candida albicans MDR1 assessed as fractional inhibitory concentration at 3.8 uM after 40 to 48 hrs by checkerboard assay; format: functional; outline: as §2
[10] = test system: Saccharomyces cerevisiae; assay: Antifungal activity against Saccharomyces cerevisiae DSY 415 expressing Candida albicans CDR1 after 40 to 48 hrs by serial dilution method in absence of fluconazole; format: functional, organism-based; outline: as §1
[11] = test system: Saccharomyces cerevisiae; assay: Potentiation of fluconazole-induced antifungal activity against Saccharomyces cerevisiae DSY 390 assessed as fractional inhibitory concentration at 3.8 uM after 40 to 48 hrs by checkerboard assay; format: functional; outline: as §2
[12] = biological target: T1, Multidrug resistance protein 1 (Candida albicans (strain SC5314 / ATCC MYA-2876) (Yeast)) (UniProt Q5ABU7); assay: Inhibition of Candida albicans MDR1-mediated fluconazole resistance in Saccharomyces cerevisiae DSY 416 up to 90 uM
T1 sequence (whole entry): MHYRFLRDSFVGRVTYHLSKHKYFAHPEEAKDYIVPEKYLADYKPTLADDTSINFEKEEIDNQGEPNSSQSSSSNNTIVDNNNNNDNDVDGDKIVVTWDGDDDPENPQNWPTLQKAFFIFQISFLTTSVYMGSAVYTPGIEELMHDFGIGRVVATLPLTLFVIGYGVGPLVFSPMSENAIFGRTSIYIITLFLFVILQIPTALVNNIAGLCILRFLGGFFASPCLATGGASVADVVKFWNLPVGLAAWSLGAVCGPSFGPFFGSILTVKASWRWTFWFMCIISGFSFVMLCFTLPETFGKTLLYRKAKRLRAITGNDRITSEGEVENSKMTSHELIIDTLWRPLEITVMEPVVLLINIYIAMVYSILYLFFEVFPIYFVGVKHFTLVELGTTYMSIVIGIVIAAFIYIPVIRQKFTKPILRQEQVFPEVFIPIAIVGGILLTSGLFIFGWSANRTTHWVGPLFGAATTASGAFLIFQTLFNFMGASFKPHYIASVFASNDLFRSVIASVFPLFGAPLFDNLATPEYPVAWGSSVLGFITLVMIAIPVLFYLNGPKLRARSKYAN

[13] = test system: Saccharomyces cerevisiae; assay: Antifungal activity against Saccharomyces cerevisiae DSY 426 expressing Candida albicans FLU1 after 40 to 48 hrs by serial dilution method; format: functional, organism-based; outline: as §1
[14] = test system: Saccharomyces cerevisiae; assay: Potentiation of fluconazole-induced antifungal activity against Saccharomyces cerevisiae DSY 417 expressing Candida albicans CDR2 assessed as fractional inhibitory concentration at 0.1 uM after 40 to 48 hrs by checkerboard assay; format: functional; outline: as §2
[15] = test system: Saccharomyces cerevisiae; assay: Antifungal activity against Saccharomyces cerevisiae DSY 416 expressing Candida albicans MDR1 after 40 to 48 hrs by serial dilution method; format: functional, organism-based; conditions: for MIC: DSY 416; for IC50: DSY 416, MDR1
Outline: (§3)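 S. cerevisiae strains (null pump DSY 390, or carrying C. albicans CDR1, MDR1, CDR2, FLU1 pumps) were grown from −80 °C glycerol stocks on YNB-URA/TRYP selection agar at 30 °C. The modified NCCLS broth microdilution used compound serially diluted in 0.9% saline from DMSO, with YPD inoculum at 1.0 × 10^4 CFU/mL final. Plates were read at OD630 before and after 40-48 h at 30 °C. IC50 = 50% growth inhibition; MIC = no detectable growth.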

[16] = test system: Saccharomyces cerevisiae; assay: Antifungal activity against Saccharomyces cerevisiae DSY 390 after 40 to 48 hrs by serial dilution method; format: functional, organism-based; outline: as §3
[17] = test system: Saccharomyces cerevisiae; assay: Antifungal activity against Saccharomyces cerevisiae DSY 417 expressing Candida albicans CDR2 after 40 to 48 hrs by serial dilution method; format: functional, organism-based; outline: as §3
[18] = test system: Saccharomyces cerevisiae; assay: Potentiation of fluconazole-induced antifungal activity against Saccharomyces cerevisiae DSY 415 expressing Candida albicans CDR1 assessed as fractional inhibitory concentration at 0.1 uM after 40 to 48 hrs by checkerboard assay; format: functional; outline: as §2
[19] = test system: Saccharomyces cerevisiae; assay: Potentiation of fluconazole-induced antifungal activity against Saccharomyces cerevisiae DSY 416 expressing Candida albicans MDR1 assessed as fractional inhibitory concentration at 0.1 uM after 40 to 48 hrs by checkerboard assay; format: functional; outline: as §2
[20] = test system: Saccharomyces cerevisiae; assay: Potentiation of fluconazole-induced antifungal activity against Saccharomyces cerevisiae DSY 390 assessed as fractional inhibitory concentration at 0.1 uM after 40 to 48 hrs by checkerboard assay; format: functional; outline: as §2
[21] = test system: Saccharomyces cerevisiae; assay: Potentiation of fluconazole-induced antifungal activity against Saccharomyces cerevisiae DSY 426 expressing Candida albicans FLU1 assessed as fractional inhibitory concentration at 0.1 uM after 40 to 48 hrs by checkerboard assay; format: functional; outline: as §2
[22] = test system: Saccharomyces cerevisiae; assay: Potentiation of fluconazole-induced antifungal activity against Saccharomyces cerevisiae DSY 415 expressing Candida albicans CDR1 assessed as fractional inhibitory concentration at 3.1 uM after 40 to 48 hrs by checkerboard assay; format: functional
Outline: (§4)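 This was a checkerboard in a modified NCCLS microdilution: fluconazole and second agent were each serially diluted in saline and combined in all concentration pairs. Pump-expressing or null S. cerevisiae inoculum was 1.0 × 10^4 CFU/mL in YPD, with OD630 read before and after 40-48 h at 30 °C. FIC used IC50 as endpoint. FLU levels for FIC were 0.5 µM (null), 50 µM (CDR1, MDR1), 1.56 µM (CDR2) and 3.13 µM (FLU1).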

[23] = test system: Saccharomyces cerevisiae; assay: Potentiation of fluconazole-induced antifungal activity against Saccharomyces cerevisiae DSY 426 expressing Candida albicans FLU1 assessed as fractional inhibitory concentration at 3.1 uM after 40 to 48 hrs by checkerboard assay; format: functional; outline: as §4
[24] = test system: Saccharomyces cerevisiae; assay: Potentiation of fluconazole-induced antifungal activity against Saccharomyces cerevisiae DSY 390 assessed as fractional inhibitory concentration at 3.1 uM after 40 to 48 hrs by checkerboard assay; format: functional; outline: as §4
[25] = test system: Saccharomyces cerevisiae; assay: Potentiation of fluconazole-induced antifungal activity against Saccharomyces cerevisiae DSY 417 expressing Candida albicans CDR2 assessed as fractional inhibitory concentration at 3.1 uM after 40 to 48 hrs by checkerboard assay; format: functional; outline: as §4
[26] = test system: Saccharomyces cerevisiae; assay: Potentiation of fluconazole-induced antifungal activity against Saccharomyces cerevisiae DSY 416 expressing Candida albicans MDR1 assessed as fractional inhibitory concentration at 3.1 uM after 40 to 48 hrs by checkerboard assay; format: functional; outline: as §4

SMILES | IC50 [5] | IC50 [13] | MIC [13] | MIC [5] | MIC [15] | IC50 [15] | IC50 [16] | MIC [16] | IC50 [17] | MIC [17] | further results
CC(=O)O[C@H]1C=C2[C@@H]3CC[C@H]([C@H](C)CCCC(C)C)[C@@]3(C)C[C@@H]3O[C@@]23[C@@]2(CO)CC[C@H](O)C[C@]12O | > 30 µM |  |  |  |  |  |  |  |  |  | Activity [1]: Non-toxic; IC50 [2]: < 4 µM; fractional inhibitory concentration index (FICI) [3]: 1.26; IC50 [4]: > 104 µM; fractional inhibitory concentration index (FICI) [6]: 0.88; IC50 [7]: 31 µM; fractional inhibitory concentration index (FICI) [8]: 1.6; fractional inhibitory concentration index (FICI) [9]: 0.05; IC50 [10]: > 104 µM; fractional inhibitory concentration index (FICI) [11]: 1.85
CC(=O)OC[C@]12CC[C@H](OC(C)=O)C[C@]1(O)[C@@H](OC(C)=O)C=C1[C@@H]3CC[C@H]([C@H](C)CCCC(C)C)[C@@]3(C)C[C@@H]3O[C@@]132 |  |  |  |  |  |  |  |  |  |  | Activity [12]: inactive
C[C@@H]1[C@H](O)[C@@H](C)/C=C/C=C/C=C/C=C/C=C/C=C/C=C/[C@H](O[C@@H]2O[C@H](C)[C@@H](O)[C@H](N)[C@@H]2O)C[C@@H]2O[C@](O)(C[C@@H](O)C[C@@H](O)[C@H](O)CC[C@@H](O)C[C@@H](O)CC(=O)O[C@H]1C)C[C@H](O)[C@H]2C(=O)O [AMPHOTERICIN B] | 0.55 µM | 0.55 µM | 0.75 µM (≈ 0.693 µg/mL) | 0.75 µM (≈ 0.693 µg/mL) | 0.75 µM (≈ 0.693 µg/mL) | 0.55 µM | 0.55 µM | 0.75 µM (≈ 0.693 µg/mL) | 0.55 µM | 0.75 µM (≈ 0.693 µg/mL) | fractional inhibitory concentration index (FICI) [14]: 1.58; fractional inhibitory concentration index (FICI) [18]: 0.89; fractional inhibitory concentration index (FICI) [19]: 1.42; fractional inhibitory concentration index (FICI) [20]: 1.85; fractional inhibitory concentration index (FICI) [21]: 0.97
CC(C)[C@@H]1OC(=O)[C@@H](Cc2ccccc2)N(C)C(=O)[C@H](C(C)C)OC(=O)[C@@H](Cc2ccccc2)N(C)C(=O)[C@H](C(C)C)OC(=O)[C@@H](Cc2ccccc2)N(C)C1=O [BEAUVERICIN] |  |  |  |  |  |  |  |  |  |  | fractional inhibitory concentration index (FICI) [22]: 0.045; fractional inhibitory concentration index (FICI) [23]: 2; fractional inhibitory concentration index (FICI) [24]: 2.57; fractional inhibitory concentration index (FICI) [25]: 1.3; fractional inhibitory concentration index (FICI) [26]: 2
OC(Cn1cncn1)(Cn1cncn1)c1ccc(F)cc1F [FLUCONAZOLE] | 300 µM | 35 µM | 50 µM (≈ 15.3 µg/mL) | 400 µM (≈ 123 µg/mL) | > 400 µM | > 400 µM | 3.5 µM | 8 µM (≈ 2.45 µg/mL) | 15 µM | 25 µM (≈ 7.66 µg/mL) | 
